# Screens as filed in PubChem.
# TCR-CD3 inh = inhibitors of human TCR-CD3 interaction, primary screen, biochemical, fluorescence, TAMRA-labeled TCR probe. inhibition, % at 9.4 µM. 0.37% of 360,000 active. AID 651800, 2012; in the data active = inhibition above about 19%;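 note: recombinant mutant TCR 2C K166C tagged with TAMRA read by polarization; 0% = receptor in buffer alone and 100% = receptor with positive control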
# mABHD4 FP = ABHD4 inhibitors, primary screen, biochemical, fluorescence polarization, mouse | purified mABHD4, FP-Rh probe fluorescence polarization | inhibition, % at 8.92 µM | 0.54% of 370,000 active;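 active = inhibition exceeding the mean over every tested compound plus 3 SD, cut at about 30% in these data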;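 note: 0% = plate median of compound wells and 100% = S159A mutant with DMSO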
#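 Assay system: mouse ABHD4 enzyme, wild type / Also added: fluorescent activity-based probe FP-Rh / Doses: single nominal dose of 8.92 µM, 0.89% DMSO final / Timing: 45 min compound pre-incubation plus 60 min probe step, 25 °C / Signal: FP readout, ex 525 nm / em 598 nm / Control set: S159A mutant/DMSO as 100%, compound-well median as 0%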
# PAD4 FP inh = human PAD4 inhibitors, primary screen, biochemical, fluorescence polarization, 1536-well format | recombinant PAD4, RCA probe fluorescence polarization | 0.41% of 330,000 active | Protein-arginine deiminase type-4 (Homo sapiens), Q9UM07 | inhibition, % at 6.36 µM | AID 485272, 2010;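 active = percent inhibition above a cutoff equal to the mean of all tested compounds plus 3 SD, cut at about 15% in these data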;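 note: 0% = PAD4 with RCA probe and DMSO and 100% = probe without PAD4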
# TDP2 absorb = human TDP2 enzyme inhibitors, primary screen, biochemical, epi absorbance, recombinant enzyme; T5PNP hydrolysis, p-nitrophenol absorbance 415 nm; inhibition, % at 12.8 µM; 0.34% of 370,000 active;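 active = inhibition above the mean of all tested compounds plus 3 SD, set per campaign, cut at about 25% in these data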;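 note: 0% = DMSO with enzyme and 100% = buffer with substrate but no TDP2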
#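 System – recombinant human TDP2 · Amount – 120 nM TDP2 per well · Buffer or medium – Mg2+-containing Tris-HCl buffer, pH 7.5 · Reagent – T5PNP substrate, 5 mM · Dosing – 12.8 µM single point, 1% DMSO · Incubation – 2 h at 37 °C · Measured by – epi absorbance · Read-out basis – percent inhibition · Benchmarks – high control without enzyme, low control DMSO plus TDP2 · Repeats – singlicate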
# HTRA1 inhibitor = HTRA1 serine protease inhibitors, primary screen, biochemical, fluorescence polarization, HTS; Q92743; recombinant HTRA1, FP-rhodamine activity-based probe; 0.5% of 340,000 active; inhibition, % at 5.96 µM; AID 504803, 2011; in the data active = inhibition above about 36%;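 note: 0% = enzyme with DMSO and 100% = wells lacking enzyme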
# SIAE primary = human SIAE inhibitors, primary screen, biochemical, fluorescence polarization, FP-Rh probe, 1536-well HTS. Sialate O-acetylesterase (Homo sapiens), Q9HAT2. inhibition, % at 9.66 µM. 0.69% of 370,000 active. SIAE FP-Rh probe binding. AID 1053197, 2014;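 active = inhibition above a cutoff: mean of compounds within the control limits plus 3 SD of those, cut at about 17% in these data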;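 note: 0% = plate median of compound wells and 100% = probe without SIAE protein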
# Target sequence (Q9HAT2 whole entry, looked up): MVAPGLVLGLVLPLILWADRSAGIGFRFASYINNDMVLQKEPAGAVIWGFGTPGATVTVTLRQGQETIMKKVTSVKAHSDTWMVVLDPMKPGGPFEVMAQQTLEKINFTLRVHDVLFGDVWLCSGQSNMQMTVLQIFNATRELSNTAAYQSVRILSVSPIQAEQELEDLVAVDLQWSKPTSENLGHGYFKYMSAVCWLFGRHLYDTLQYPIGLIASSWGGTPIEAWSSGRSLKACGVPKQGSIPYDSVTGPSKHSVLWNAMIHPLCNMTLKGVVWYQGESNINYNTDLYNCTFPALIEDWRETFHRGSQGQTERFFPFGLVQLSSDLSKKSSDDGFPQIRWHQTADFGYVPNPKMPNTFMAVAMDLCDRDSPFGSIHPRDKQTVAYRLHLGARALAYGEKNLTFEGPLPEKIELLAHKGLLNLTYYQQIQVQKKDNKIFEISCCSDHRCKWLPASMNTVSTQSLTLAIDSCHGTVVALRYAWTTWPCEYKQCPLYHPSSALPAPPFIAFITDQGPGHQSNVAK
# SIAE inh conf = human SIAE inhibitors, retest, confirmation, biochemical, fluorescence polarization, FP-Rh probe, triplicate | shares compounds with SIAE primary | SIAE FP-Rh activity-based probe | inhibition, % at 9.66 µM | 13% of 2,300 active;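 active = mean inhibition of the replicates above the hit cutoff set in the primary screen, cut at about 17% in these data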;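 note: 0% = SIAE with DMSO and probe and 100% = probe without SIAE; inhibitors lower polarization as more probe stays unbound to SIAE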
# * = called active by the depositor; . = no result shown. In the library only some 2% were active in any assay of this set; here they are far more common.
SMILES,TCR-CD3 inh,mABHD4 FP,PAD4 FP inh,TDP2 absorb,HTRA1 inhibitor,SIAE primary,SIAE inh conf
Cc1ccc2c(c1)C1CS(=O)(=O)N(CCc3ccccc3)C(=O)N1C2 (centres undefined),.,-8.8,.,-9.1,.,-1.5,.
COc1ccc2c(Cl)c(C(=O)N/N=C/c3c(C)[nH]c4ccccc34)sc2c1,-8.1,7.4,-1.7,0.4,0.0,23.3*,10.2
CC1(C)C/C(=N\NC(=S)Nc2ccccc2F)c2cc(O)ccc2O1,1.1,20.6,-2.9,-2.7,16.4,36.7*,37.9*
O=C(c1ccc(Cl)cc1)N1CCC2CC1c1cc(-c3ccccc3)ccc12 (centres undefined),3.5,-9.7,.,-6.0,-21.4,21.0*,-6.5
O=C1c2ccccc2C(=O)c2cc(N3CCCCC3)ccc21,-30.9,-19.0,.,-5.8,0.8,21.5*,42.2*
O=C(COC(=O)C1CCCN1C(=O)c1cccs1)c1ccccc1 (centres undefined),-2.8,-0.4,-2.9,7.5,-0.2,17.2*,-5.6
COc1ccccc1NC(=S)N/N=C/c1ccc(O)cc1,-11.1,2.2,-1.9,5.1,-2.5,19.5*,-2.4
COc1ccc(CNC(=O)O[C@H]2CC[C@@]34CCCN3C(=O)CCC[C@H]4C2)cc1OC,.,5.0,.,-12.6,.,-3.9,.
O=[N+]([O-])c1ccc(Oc2ccc(Oc3ccc(C(F)(F)F)cn3)cc2)nc1,0.3,5.4,3.3,-5.1,-1.5,-2.5,.
Cc1ccc(OCC(=O)Nc2ccc(S(=O)(=O)N3CCN(C)CC3)cc2)cc1,6.4,-1.3,-4.2,4.7,-3.8,17.6*,-0.1
CCN(CC)C(=O)C1=C(C)N(Cc2ccccc2)C(=O)C(CC(=O)NCCCCc2ccccc2)C1 (centres undefined),0.3,-6.3,.,-9.1,-6.5,11.1,.
Cc1ccc(-n2nc(C)c3c2OC(N)=C(C#N)C3c2ccncc2)cc1 (centres undefined),2.8,22.4,-5.2,17.7,8.8,19.2*,4.8
CN(Cc1ccccc1Br)C(=O)CN1C(=O)NC2(CCCCCC2)C1=O,-1.2,-1.1,-5.5,-4.2,-6.6,19.3*,3.3
CCn1c2ccccc2c2cc(NC(=O)c3ccc(C)c([N+](=O)[O-])c3)ccc21,-1.2,-0.1,-2.1,10.6,-2.4,21.4*,-3.6
COc1ccc(CN(C)C(=O)[C@H]2O[C@@H](n3ccc(=O)[nH]c3=O)[C@H](O)[C@@H]2O)cc1OC,1.6,-1.6,.,1.3,.,3.6,.
c1ccc2[nH]c(CN3CCN(c4ncnc5c4oc4ccccc45)CC3)nc2c1,-8.7,6.1,-4.7,-9.1,-5.6,19.9*,-5.5
Cc1ccc(C(=O)OCC(=O)NC2CCCCCC2)c(C)c1,5.4,4.4,.,1.1,-7.8,121.8*,-2.4
CCCCN(C)C(=O)Cn1ncc2c3ccccc3n(CCC)c2c1=O,-1.5,6.8,.,-14.3,-13.6,2.4,.
O=C(Nc1ccccc1Br)C(=O)N1CCCC1,1.7,1.2,-1.8,6.9,1.9,1.0,.
O=C(Cn1c(=O)oc2cc(S(=O)(=O)N3CCCCC3)ccc21)N1CCCCC1,2.4,1.4,-0.9,1.4,-1.9,17.1*,4.9
CCCc1cc(=O)oc2c(CN3CCCC3)c(O)c(Cl)cc12,9.0,6.7,3.8,9.2,5.1,19.9*,4.1
CSc1nnc(C)c(=O)n1COC(=O)/C=C/c1ccc2c(c1)OCO2,4.0,-0.4,0.7,-6.0,-3.2,-0.2,.
Cn1cc(CC(=O)Nc2ccc(Nc3cccnc3)cc2)c2ccccc21,-7.4,7.6,.,0.1,.,21.0*,23.1*
Cc1ccc(C)c(NC(=O)c2ccccc2O)c1,7.0,-1.0,1.1,3.1,3.8,-6.5,.
Oc1ccccc1C=Nc1cccc2ccccc12,-10.8,-0.1,-6.4,-20.6,-3.4,1.1,.
SMILES,TCR-CD3 inh,mABHD4 FP,PAD4 FP inh,TDP2 absorb,HTRA1 inhibitor,SIAE primary,SIAE inh conf
O=C(CCCCCN1C(=O)c2ccccc2C1=O)Nc1cccc(O)c1,6.1,-0.2,-1.3,3.9,3.3,3.1,.
CC1=C(C)C(=O)C(N2CCOCC2)=CC1=O,13.1,12.3,.,-3.6,0.9,-1.7,.
CCCC(=O)Nc1cc(C(=O)O)ccc1Sc1ccc(C)cc1,-3.4,4.6,-4.4,14.4,-0.6,-2.2,.
COc1cc(C2C(C#N)=C(N)Oc3n[nH]c(-c4ccncc4)c32)cc(OC)c1OC (centres undefined),-0.1,3.8,11.5,16.3,-1.9,0.1,.
O=c1ccn([C@@H]2O[C@H](CNCc3c(OCc4ccccc4F)ccc4ccccc34)[C@@H](O)[C@H]2O)c(=O)[nH]1,-0.2,1.2,.,-2.5,.,2.0,.
CNc1oc(Cc2cccc3ccccc23)nc1C#N,-0.5,-1.8,-5.2,2.3,0.7,17.7*,1.6
CC1CCc2cc(F)ccc2N1C(=O)C12CCC(C)(C(=O)O1)C2(C)C (centres undefined),7.7,0.1,0.2,-4.9,.,3.0,.
Cc1ccc(NC(=O)CN2C(=O)NC(C)(CCc3ccccc3)C2=O)cc1 (centres undefined),1.1,-1.1,-3.1,0.1,-8.8,0.9,.
O=C(CCN1C(=O)c2ccccc2C1=O)Nc1cccc(O)c1,5.4,-0.9,-3.4,13.7,9.9,20.3*,-0.7
CC1Sc2ccc(S(=O)(=O)CCC(=O)Nc3cc(F)ccc3F)cc2NC1=O (centres undefined),-2.7,6.9,0.8,-10.7,-3.5,3.9,.
O=C(OC12CCCN(C1)/C(=C/c1cccc(Cl)c1)C2)c1ccc(Cl)cc1 (centres undefined),.,-1.8,.,-1.5,.,-3.5,.
O=C(CCn1c2c(c3ccccc31)CCCC2)NNC(=O)c1cccc([N+](=O)[O-])c1,10.6,6.1,4.0,2.0,-1.1,17.7*,6.7
CCN(CC)CCCn1c2c(c(SCC(=O)Nc3ccccc3Cl)nc1=O)CCC2,2.6,3.2,-0.7,8.2,-6.2,18.1*,-1.1
COC(=O)CSc1nc(-c2ccc(F)cc2)cc(C(F)(F)F)n1,10.0,0.9,-7.5,-2.0,-4.2,27.7*,1.5
Cc1cc(C)cc(N2C(=O)C3C4C=CC(C4)C3C2=O)c1 (centres undefined),1.8,2.4,-6.0,-8.9,-1.9,18.6*,-1.4
Cn1nc(-c2ccccc2)cc1NC(=O)c1cccs1,-11.8,-2.0,-6.4,0.6,-0.1,-10.7,.
